# Experiments:
# Rattus norvegicus [1] = test: Anti cancer activity of compound was measured by final body weight(g) of rat in 100 mg/kg diet after MNU intravenous injection; type: functional
# In short: (§1)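 Female rats housed five per cage on 4% Teklad rodent diet; single intravenous MNU via jugular vein at 50 days of age. Retinoid mixed into diet (Patterson–Kelly liquid–solid blender; stability checked by HPLC) and fed continuously from 53 days of age; n = 20 per group; diet-only MNU control group. Weighed weekly; body weight and liver, uterus, ovary weights (g per 100 g body weight) taken at study end.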
# Rattus norvegicus [2] = test: Anti cancer activity of compound was measured by final body weight(g) of rat in 200 mg/kg diet after MNU intravenous injection; type: functional; in short: as §1
# Rattus norvegicus [3] = test: Anti cancer activity of compound was measured by weight of liver in gram per 100 g body weight of rat in 100 mg/kg diet after MNU intravenous injection; type: functional; in short: as §1
# Rattus norvegicus [4] = test: Anti cancer activity of compound was measured by weight of liver in gram per 100 g body weight of rat in 200 mg/kg diet after MNU intravenous injection; type: functional; in short: as §1
# Rattus norvegicus [5] = test: Anti cancer activity of compound was measured by weight of uterus in gram per 100 g body weight of rat in 100 mg/kg diet after MNU intravenous injection; type: functional; in short: as §1
# Rattus norvegicus [6] = test: Anti cancer activity of compound was measured by weight of uterus in gram per 100 g body weight of rat in 200 mg/kg diet after MNU intravenous injection; type: functional; in short: as §1
# Rattus norvegicus [7] = test: Anti cancer activity of compound was measured by weight of ovaries in gram per 100 g body weight of rat in 200 mg/kg diet after MNU intravenous injection; type: functional, Female gonad; in short: as §1
# Rattus norvegicus [8] = test: Anti cancer activity of compound was measured by weight of ovaries in gram per 100 g body weight of rat in 100 mg/kg diet after MNU intravenous injection; type: functional, Female gonad; in short: as §1
smiles,measurement,setting,value
CC(=C\C=C\C(C)=C\C(=O)O)/C=C1\CCCc2ccccc21,Body weight,Rattus norvegicus [1],271 g
same,Body weight,Rattus norvegicus [2],272 g
same,Organ weight,Rattus norvegicus [3],2.96 g
same,Organ weight,Rattus norvegicus [4],3.11 g
same,Organ weight,Rattus norvegicus [5],0.16 g
same,Organ weight,Rattus norvegicus [6],0.21 g
same,Organ weight,Rattus norvegicus [7],0.052 g
same,Organ weight,Rattus norvegicus [8],0.046 g

# From ChEMBL document CHEMBL1145062, “Conformationally defined retinoic acid analogues. 5. Large-scale synthesis and mammary cancer chemopreventive activity for (2E,4E,6Z,8E)-8-(3',4'-dihydro-1'(2'H)-naphthalen-1'-ylidene)-3,7-dimethyl-2,4,6-octatrienoic acid (9cUAB30)” (2003)
